These results are taken from ChEMBL document CHEMBL2177091, “Spirocyclic sulfamides as β-secretase 1 (BACE-1) inhibitors for the treatment of Alzheimer's disease: utilization of structure based drug design, WaterMap, and CNS penetration studies to identify centrally efficacious inhibitors” (J Med Chem, 2012).

Molecules are shown by their SMILES.

One data set in a line: in vitro. As to conditions: human, liver microsomes.
A short description of data set [1]: Ratio of free drug concentration in brain to free drug concentration in plasma in FVB/N mouse at 10 mg/kg, sc after 60 mins. Format: ADME, organism-based. Further details: dose 10 mg/kg, route subcutaneous. As to conditions: brain and plasma (free concentrations), read-out: K(p,uu,brain). Put shortly:
(§1)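 Mice dosed 10 mg/kg subcutaneously; plasma and brain exposures taken at 60 min. Unbound fractions determined by equilibrium dialysis.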

The subject of another data set is Plasma. The experiment in a line: Fraction unbound in FVB/N mouse plasma at 1 uM after 6 hrs by equilibrium dialysis. Format: ADME, cell-free.
Data set [2] can be described thus: Ratio of drug uptake in brain to plasma in FVB/N mouse at 10 mg/kg, sc after 60 mins. Format: ADME, organism-based. Set-up: dose 10 mg/kg, route subcutaneous. As to conditions: brain and plasma, read-out: BPR. Put shortly: as §1
Data set [3] is described as follows: Intrinsic clearance in rat liver microsomes. Format: ADME, Microsome. The settings on record: read-out: CLH.

Take `C[C@H]1C[C@]2(CCN1Cc1ccc(O)c(Cl)c1)CN(C)S(=O)(=O)N2c1cccc(F)c1`: the CLint scaled in the data set “in vitro” is 173 mL/min/kg.

`CC(=O)Nc1ccc(CN2CC[C@@]3(C[C@@H]2C)CN(C)S(=O)(=O)N3c2cccc(F)c2)cc1` showed a CLint scaled in “in vitro” of over 300 mL/min/kg.

As to `CCOc1cc(CN2CC[C@@]3(C[C@@H]2C)CN(C)S(=O)(=O)N3c2cccc(F)c2)ccc1O`, the CLint scaled in “in vitro” came to 79.9 mL/min/kg.

Take `CC(C)Oc1cccc(CN2CC[C@@]3(C[C@@H]2C)CN(C)S(=O)(=O)N3c2cccc(F)c2)c1`: the Kp uu at 1 h in data set [1] stood at 0.65. The molecule further showed a Cp(f) in the data set with Plasma of 0.036. The Kp at 1 h in data set [2] came out at 0.97. Moreover, the CLint scaled in data set [3] is over 65.5 mL/min/kg; in “in vitro”, over 19 mL/min/kg.

Turning to `CC(C)Oc1cc(CN2CC[C@@]3(C[C@@H]2C)CN(C)S(=O)(=O)N3c2cccc(F)c2)ccc1O`, the Kp uu at 1 h in data set [1] turned out to be 0.27. Also, the Cp(f) in the data set on Plasma was determined as 0.17. Besides, the Kp at 1 h in data set [2] turned out to be 0.35. For the same molecule, the CLint scaled is 59.7 mL/min/kg in data set [3] and 15.4 mL/min/kg in the data set “in vitro”.

In the case of `CC(C)Oc1cccc(CN2CC[C@]3(CNS(=O)(=O)N3c3cccc(F)c3)C[C@@H]2C)c1`, the Kp uu at 1 h in data set [1] stood at 0.22. In addition, the Cp(f) in the data set on Plasma turned out to be 0.041. In addition, the Kp at 1 h in data set [2] was determined as 0.67. Besides, the figures for the CLint scaled (in data set [3]; in “in vitro”) were over 65.5 mL/min/kg and over 19 mL/min/kg, respectively.

In “in vitro”, `C[C@H]1C[C@]2(CCN1Cc1ccc(O)cc1)CN(C)S(=O)(=O)N2c1cccc(F)c1` gave a CLint scaled of 152 mL/min/kg.

On to `CCc1n[nH]c2ccc(CN3CC[C@@]4(C[C@@H]3C)CN(C)S(=O)(=O)N4c3cccc(F)c3)cc12`, for which the CLint scaled in the data set “in vitro” is 74.2 mL/min/kg.

`C[C@H]1C[C@]2(CCN1Cc1ccc3[nH]ccc3c1)CN(C)S(=O)(=O)N2c1cccc(F)c1`: the CLint scaled in the data set “in vitro” was determined as 175 mL/min/kg.
